# Source: ChEMBL document CHEMBL2010705, “Design and synthesis of 4-alkynyl pyrazoles as inhibitors of PDE4: a practical access via Pd/C-Cu catalysis” (Bioorg Med Chem Lett, 2012)
# Active and inactive are the calls of the source. No cut-off for these calls is given here.
# What was measured:
# [1] = target: 3',5'-cyclic-AMP phosphodiesterase 4B (Homo sapiens) (UniProt Q07343); test: Inhibition of PDE4B expressed in Sf9 cells using cAMP as substrate preincubated for 15 mins prior substrate addition measured after 1 hr by luminescence-based spectrophotometry
# Procedure, shortened: (§1)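 10 ng PDE4B enzyme (isolated from Sf9 cells) was preincubated 15 min with compound or DMSO vehicle, then incubated 1 h with 5 µM cAMP using a PDElight HTS cAMP phosphodiesterase kit. The reaction was stopped, then developed with detection reagent for 10 min in the dark. Luminescence (RLU) was read, and % inhibition was calculated as (RLU vehicle − RLU inhibitor)/RLU vehicle × 100.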
# [2] = target: 3',5'-cyclic-AMP phosphodiesterase 4B (Homo sapiens) (UniProt Q07343); test: Inhibition of PDE4B expressed in Sf9 cells using cAMP as substrate at 30 uM preincubated for 15 mins prior substrate addition measured after 1 hr by luminescence-based spectrophotometry; procedure, shortened: as §1
# [3] = target: 3',5'-cyclic-AMP phosphodiesterase 4D (Homo sapiens) (UniProt Q08499); test: Inhibition of PDE4D2 using cAMP as substrate at 30 uM preincubated for 15 mins prior substrate addition measured after 1 hr by luminescence-based spectrophotometry
# [4] = Ratio of inhibition of PDE4B over inhibition of PDE4D2
# Sequence of 3',5'-cyclic-AMP phosphodiesterase 4D (Homo sapiens) (Q08499 whole entry): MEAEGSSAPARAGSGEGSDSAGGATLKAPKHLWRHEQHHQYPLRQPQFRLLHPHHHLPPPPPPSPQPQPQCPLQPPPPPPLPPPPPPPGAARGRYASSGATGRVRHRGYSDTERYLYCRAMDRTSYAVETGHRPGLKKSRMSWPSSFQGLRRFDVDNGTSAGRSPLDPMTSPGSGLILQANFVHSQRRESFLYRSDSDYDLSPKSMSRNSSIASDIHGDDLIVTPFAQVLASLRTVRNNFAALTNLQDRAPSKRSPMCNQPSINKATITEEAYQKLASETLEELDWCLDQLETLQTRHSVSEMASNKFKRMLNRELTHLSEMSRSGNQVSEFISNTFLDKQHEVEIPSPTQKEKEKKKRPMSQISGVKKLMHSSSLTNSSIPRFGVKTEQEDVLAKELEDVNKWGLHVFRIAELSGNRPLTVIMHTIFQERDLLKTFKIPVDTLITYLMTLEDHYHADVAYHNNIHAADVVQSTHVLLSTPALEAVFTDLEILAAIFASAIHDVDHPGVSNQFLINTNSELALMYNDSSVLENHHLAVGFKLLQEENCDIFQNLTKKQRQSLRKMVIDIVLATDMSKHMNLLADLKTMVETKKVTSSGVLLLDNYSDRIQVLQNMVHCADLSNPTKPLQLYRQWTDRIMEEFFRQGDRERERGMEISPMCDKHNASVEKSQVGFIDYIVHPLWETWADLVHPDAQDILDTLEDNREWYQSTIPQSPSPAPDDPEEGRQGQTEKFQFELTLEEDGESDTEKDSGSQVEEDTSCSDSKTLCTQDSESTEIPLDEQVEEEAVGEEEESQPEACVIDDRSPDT
# Sequence of 3',5'-cyclic-AMP phosphodiesterase 4B (Homo sapiens) (Q07343 whole entry): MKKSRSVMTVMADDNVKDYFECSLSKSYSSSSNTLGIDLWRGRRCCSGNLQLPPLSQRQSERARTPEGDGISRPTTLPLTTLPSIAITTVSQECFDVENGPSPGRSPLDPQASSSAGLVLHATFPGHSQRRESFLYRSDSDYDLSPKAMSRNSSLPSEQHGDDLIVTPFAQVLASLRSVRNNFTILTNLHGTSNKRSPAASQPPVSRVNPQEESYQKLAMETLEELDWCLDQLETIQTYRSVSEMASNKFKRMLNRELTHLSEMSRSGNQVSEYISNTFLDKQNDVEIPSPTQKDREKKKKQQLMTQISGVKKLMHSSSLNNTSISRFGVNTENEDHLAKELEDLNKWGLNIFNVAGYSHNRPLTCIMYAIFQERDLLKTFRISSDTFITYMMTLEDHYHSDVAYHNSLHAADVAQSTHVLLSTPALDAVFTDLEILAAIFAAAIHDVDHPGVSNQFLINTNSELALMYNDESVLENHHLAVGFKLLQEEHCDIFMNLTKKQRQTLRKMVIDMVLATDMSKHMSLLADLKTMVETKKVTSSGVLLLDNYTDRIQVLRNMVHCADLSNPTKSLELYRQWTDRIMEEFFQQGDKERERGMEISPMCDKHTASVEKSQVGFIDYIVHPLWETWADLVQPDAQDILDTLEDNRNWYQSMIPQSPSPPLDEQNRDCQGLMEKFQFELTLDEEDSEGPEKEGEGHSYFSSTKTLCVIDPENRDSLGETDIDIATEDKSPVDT
SMILES,inhibition [1],inhibition [2] [%],inhibition [3] [%],Ratio [4]
Cc1c(C#Cc2ccccc2)cnn1C,Active,,,
CCOC(=O)c1n[nH]c(-c2cccc(Cl)c2)c1C#Cc1ccccc1,,70,20,2
CCOC(=O)c1nn(C)c(-c2cccc(Cl)c2)c1C#CCCCC#N,Dose-dependent effect,73.4,20,2
CCOC(=O)c1nn(C)c(-c2cccc(Cl)c2)c1C#CCO,,69.1,,
CCOC(=O)c1nn(C)c(-c2cccc(Cl)c2)c1C#CC(C)(C)O,,67.3,,
Cc1nn(C)c(C)c1C#Cc1ccccc1,Active,,,

# Next, values leading:
inhibition [1],inhibition [2] [%],inhibition [3] [%],Ratio [4],SMILES
,65.1,,,CCOC(=O)c1n[nH]c(-c2cccc(Cl)c2)c1C#CCCO
,59.2,,,CCOC(=O)c1nn(C)c(-c2cccc(Cl)c2)c1C#CCCO
,71.1,20,2,CCOC(=O)c1n[nH]c(-c2cccc(Cl)c2)c1C#CCCCC#N
,21.1,,,CCOC(=O)c1n[nH]c(-c2cccc(Cl)c2)c1C#CC1(O)CCCCC1
,70,20,2,CCOC(=O)c1n[nH]c(-c2cccc(Cl)c2)c1C#CC(C)(C)O
,68.1,,,CCOC(=O)c1n[nH]c(-c2cccc(Cl)c2)c1C#CCO
